The subject of one data set is MDA-MB-231. The data set is described as follows: Antiproliferative activity against human MDA-MB-231 cells assessed as cell growth at 10 uM incubated for 48 hrs by SRB assay relative to control. Type of data set: functional. Particulars: read-out: Activity. Put shortly:
(§1)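 Single-concentration screen at 10 μM run by NCI on its NCI-60 human tumour panel (blood, lung, colon, CNS, melanoma, ovary, kidney, prostate, breast), following the NCI-60 published methodology. Read-out is growth percent relative to untreated cells.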

The test system of data set [1] is A549. The experiment in a line: Synergistic antiproliferative activity against human A549 cells assessed as combination index incubated for 72 hrs presence of adriamycin by alamar blue assay. In kind it is functional. For orientation: Alamar Blue is a resazurin reagent that responds to reducing activity.
The subject of the next data set is HCT-15. The experiment in a line: Antiproliferative activity against human HCT-15 cells assessed as cell growth at 10 uM incubated for 48 hrs by SRB assay relative to control. In kind it is functional. The conditions noted are these: read-out: Activity. Summed up:
as §1
(Sulforhodamine B stains cellular protein and so reports cell mass.)

In data set [2] the test system is A549. The data set is described as follows: Antiproliferative activity against human A549 cells assessed as inhibition of cell growth incubated for 72 hrs by alamar blue assay. Type of data set: functional, cell-based. Particulars: A549, 72 h. Put shortly: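 Cells grown in IMDM with 20% FBS and penicillin/streptomycin at 37 °C, 5% CO2. Compound added to plated cells for 72 h. Alamar blue (1 mM solution) then added for 5–6 h, and fluorescence read at 530/590 nm. IC50 derived for single-agent treatment.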

A further data set concerns NCI-H522. The data set is described as follows: Antiproliferative activity against human NCI-H522 cells assessed as cell growth at 10 uM incubated for 48 hrs by SRB assay relative to control. In kind it is functional. Particulars: read-out: Activity. Put shortly: as §1
A further data set relates to HOP-92. The experiment in a line: Antiproliferative activity against human HOP-92 cells assessed as cell growth at 10 uM incubated for 48 hrs by SRB assay relative to control. In kind it is functional. Particulars: read-out: Activity. Summed up: as §1
Data set [3] can be described thus: Microsomal stability in human liver microsomes assessed as half life at 0.5 uM prewarmed for 5 mins followed by NADPH addition and measured for 90 mins by LC-MS/MS analysis. In kind it is ADME, Microsome. Particulars: time 95 min. Summed up:
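Incubation held 0.8 mg/mL human liver microsomes, MgCl2, potassium phosphate buffer pH 7.4 and 0.5 μM compound. After 5 min prewarming at 37 °C, NADPH started the reaction.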

A further data set relates to SNB-75. The experiment in a line: Antiproliferative activity against human SNB-75 cells assessed as cell growth at 10 uM incubated for 48 hrs by SRB assay relative to control. Type of data set: functional. Particulars: read-out: Activity. Put shortly: (§2)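 NCI-60 single-dose screen: compounds tested at 10 μM, and growth percent of each cell line calculated. The full method follows the NCI DTP protocol.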

The subject of the next data set is U-251. The experiment in a line: Antiproliferative activity against human U-251 cells assessed as cell growth at 10 uM incubated for 48 hrs by SRB assay relative to control. In kind it is functional. Particulars: read-out: Activity. Put shortly: as §2
In another data set the test system is SF-268. The data set is described as follows: Antiproliferative activity against human SF-268 cells assessed as cell growth at 10 uM incubated for 48 hrs by SRB assay relative to control. In kind it is functional. The conditions noted are these: read-out: Activity. Summed up: as §1
In the next data set the test system is NCI-H322M. The experiment in a line: Antiproliferative activity against human NCI-H322M cells assessed as cell growth at 10 uM incubated for 48 hrs by SRB assay relative to control. Type of data set: functional. Particulars: read-out: Activity. Summed up:
as §1

The next data set concerns 786-0. The experiment in a line: Antiproliferative activity against human 786-0 cells assessed as cell growth at 10 uM incubated for 48 hrs by SRB assay relative to control. Type of data set: functional. Particulars: read-out: Activity. Put shortly: as §1
The next data set concerns SF-539. The data set is described as follows: Antiproliferative activity against human SF-539 cells assessed as cell growth at 10 uM incubated for 48 hrs by SRB assay relative to control. Type of data set: functional. The conditions noted are these: read-out: Activity. Put shortly: as §1
Data set [4] relates to A549. The experiment in a line: Antiproliferative activity against human A549 cells assessed as cell growth at 10 uM incubated for 48 hrs by SRB assay relative to control. In kind it is functional. The conditions noted are these: read-out: Activity. Summed up: as §1
In the next data set the test system is T47D. The experiment in a line: Antiproliferative activity against human T47D cells assessed as cell growth at 10 uM incubated for 48 hrs by SRB assay relative to control. In kind it is functional. The conditions noted are these: read-out: Activity. Put shortly:
as §2

The next data set deals with OVCAR-4. The data set is described as follows: Antiproliferative activity against human OVCAR-4 cells assessed as cell growth at 10 uM incubated for 48 hrs by SRB assay relative to control. Type of data set: functional. Particulars: read-out: Activity. Put shortly:
as §1

For data set [5], the species on record is Homo sapiens. The data set is described as follows: Selectivity index, ratio of IC50 for inhibition of HDAC1 (unknown origin) to IC50 for inhibition of HDAC6 (unknown origin). Summed up: (§3)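 Ratio of IC50 values, each from a Fluor de Lys fluorogenic HDAC assay run in duplicate.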
A further data set deals with NCI-H460. The experiment in a line: Antiproliferative activity against human NCI-H460 cells assessed as cell growth at 10 uM incubated for 48 hrs by SRB assay relative to control. Type of data set: functional. Particulars: read-out: Activity. Summed up:
as §1

The subject of data set [6] is A549. The experiment in a line: Antiproliferative activity against human A549 cells assessed as inhibition of cell growth incubated for 72 hrs in presence of adriamycin by alamar blue assay. In kind it is functional, cell-based. The conditions noted are these: A549, 72 h. Summed up:
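Alamar blue assay in IMDM/20% FBS at 37 °C, 5% CO2. Cells were exposed to the two agents together for 72 h, with 5–6 h Alamar blue and fluorescence at 530/590 nm. IC50 in combination was determined. CI50 = IC50Ac/IC50As + IC50Bc/IC50Bs, comparing combination with single-agent IC50s.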

Data set [7] is filed under the species Homo sapiens. The experiment in a line: Selectivity index, ratio of IC50 for inhibition of HDAC8 (unknown origin) to IC50 for inhibition of HDAC6 (unknown origin). Summed up: as §3
Another data set concerns the target Histone deacetylase 11 (Homo sapiens, UniProt Q96DB2). The experiment in a line: Inhibition of HDAC11 (unknown origin) using Fluor de lys as substrate by fluorescence based analysis.
In data set [8] the target is Histone deacetylase 3 (Homo sapiens) (UniProt O15379). The data set is described as follows: Inhibition of HDAC3 (unknown origin) using Fluor de lys as substrate by fluorescence based analysis. Summed up: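 Fluor de Lys fluorogenic substrate/developer activity assay, run by a contract lab. […] Experiments were run in duplicate.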
Data set [9] deals with Protein deacetylase HDAC6 (Homo sapiens) (UniProt Q9UBN7). The data set is described as follows: Inhibition of HDAC6 in human HCT-116 cells assessed as increase in acetylated alpha-tubulin level incubated for 24 hrs by Western blot analysis. Type of data set: cell-based. Particulars: dose 0.1-10 µM. Summed up:
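HCT116 cells were seeded overnight, then treated at 0.1, 1 and 10 μM for 24 h. Cells were lysed with protein extraction reagent plus EDTA-free protease inhibitors. 30 µg protein per sample was resolved by SDS-PAGE and blotted to nitrocellulose. Ac-α-tubulin and Ac-H3 were probed and detected by ECL.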

The next data set deals with Histone deacetylase 4 (Homo sapiens, UniProt P56524). The experiment in a line: Inhibition of HDAC4 (unknown origin) using Fluor de lys as substrate by fluorescence based analysis.
For a further data set, the target named is Histone deacetylase 5 (Homo sapiens, UniProt Q9UQL6). The data set is described as follows: Inhibition of HDAC5 (unknown origin) using Fluor de lys as substrate by fluorescence based analysis.
Data set [10] deals with Polyamine deacetylase HDAC10 (Homo sapiens, UniProt Q969S8). The data set is described as follows: Inhibition of HDAC10 (unknown origin) incubated for 1 hr by TR-FRET analysis. For orientation: In TR-FRET formats the signal depends on donor and acceptor labels being close together.
The next data set addresses Histone deacetylase 9 (Homo sapiens, UniProt Q9UKV0). The data set is described as follows: Inhibition of HDAC9 (unknown origin) using Fluor de lys as substrate by fluorescence based analysis.
The next data set concerns NCI-H226. The experiment in a line: Antiproliferative activity against human NCI-H226 cells assessed as cell growth at 10 uM incubated for 48 hrs by SRB assay relative to control. In kind it is functional. Particulars: read-out: Activity. Put shortly: as §1

Activity calls are given as the source filed them. The rule behind the calls is not given here.

Sequence of Polyamine deacetylase HDAC10 (Q969S8 whole entry): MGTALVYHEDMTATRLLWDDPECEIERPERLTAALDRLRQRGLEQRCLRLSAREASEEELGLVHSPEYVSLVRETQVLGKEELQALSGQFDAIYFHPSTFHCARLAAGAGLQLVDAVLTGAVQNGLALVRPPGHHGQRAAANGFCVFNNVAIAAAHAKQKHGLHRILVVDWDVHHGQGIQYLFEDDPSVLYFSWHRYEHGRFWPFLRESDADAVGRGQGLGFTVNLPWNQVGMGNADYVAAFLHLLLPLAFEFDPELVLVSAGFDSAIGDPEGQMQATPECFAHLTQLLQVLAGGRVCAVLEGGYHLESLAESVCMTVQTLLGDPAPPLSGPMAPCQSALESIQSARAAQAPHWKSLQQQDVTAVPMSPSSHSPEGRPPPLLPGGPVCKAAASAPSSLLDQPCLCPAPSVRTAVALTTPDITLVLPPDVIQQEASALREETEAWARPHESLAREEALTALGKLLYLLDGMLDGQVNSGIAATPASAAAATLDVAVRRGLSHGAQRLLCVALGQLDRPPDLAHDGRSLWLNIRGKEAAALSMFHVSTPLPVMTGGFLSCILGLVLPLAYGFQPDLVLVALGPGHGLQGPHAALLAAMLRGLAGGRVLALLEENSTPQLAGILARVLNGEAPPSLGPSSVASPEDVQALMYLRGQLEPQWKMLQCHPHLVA
Sequence of Histone deacetylase 3 (Homo sapiens) (O15379 whole entry): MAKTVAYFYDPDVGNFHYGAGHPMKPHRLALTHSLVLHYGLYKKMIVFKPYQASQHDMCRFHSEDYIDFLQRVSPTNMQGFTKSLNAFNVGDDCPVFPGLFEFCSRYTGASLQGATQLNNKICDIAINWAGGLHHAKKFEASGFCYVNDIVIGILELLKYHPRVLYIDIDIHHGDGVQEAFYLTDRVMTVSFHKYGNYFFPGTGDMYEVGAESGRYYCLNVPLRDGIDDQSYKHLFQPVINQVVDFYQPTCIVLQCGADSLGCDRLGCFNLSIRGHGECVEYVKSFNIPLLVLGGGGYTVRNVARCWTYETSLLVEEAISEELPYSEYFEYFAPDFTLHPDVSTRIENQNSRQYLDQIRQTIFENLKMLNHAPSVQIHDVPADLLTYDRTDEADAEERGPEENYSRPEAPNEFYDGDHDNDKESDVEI
Sequence of Protein deacetylase HDAC6 (Homo sapiens) (Q9UBN7 whole entry): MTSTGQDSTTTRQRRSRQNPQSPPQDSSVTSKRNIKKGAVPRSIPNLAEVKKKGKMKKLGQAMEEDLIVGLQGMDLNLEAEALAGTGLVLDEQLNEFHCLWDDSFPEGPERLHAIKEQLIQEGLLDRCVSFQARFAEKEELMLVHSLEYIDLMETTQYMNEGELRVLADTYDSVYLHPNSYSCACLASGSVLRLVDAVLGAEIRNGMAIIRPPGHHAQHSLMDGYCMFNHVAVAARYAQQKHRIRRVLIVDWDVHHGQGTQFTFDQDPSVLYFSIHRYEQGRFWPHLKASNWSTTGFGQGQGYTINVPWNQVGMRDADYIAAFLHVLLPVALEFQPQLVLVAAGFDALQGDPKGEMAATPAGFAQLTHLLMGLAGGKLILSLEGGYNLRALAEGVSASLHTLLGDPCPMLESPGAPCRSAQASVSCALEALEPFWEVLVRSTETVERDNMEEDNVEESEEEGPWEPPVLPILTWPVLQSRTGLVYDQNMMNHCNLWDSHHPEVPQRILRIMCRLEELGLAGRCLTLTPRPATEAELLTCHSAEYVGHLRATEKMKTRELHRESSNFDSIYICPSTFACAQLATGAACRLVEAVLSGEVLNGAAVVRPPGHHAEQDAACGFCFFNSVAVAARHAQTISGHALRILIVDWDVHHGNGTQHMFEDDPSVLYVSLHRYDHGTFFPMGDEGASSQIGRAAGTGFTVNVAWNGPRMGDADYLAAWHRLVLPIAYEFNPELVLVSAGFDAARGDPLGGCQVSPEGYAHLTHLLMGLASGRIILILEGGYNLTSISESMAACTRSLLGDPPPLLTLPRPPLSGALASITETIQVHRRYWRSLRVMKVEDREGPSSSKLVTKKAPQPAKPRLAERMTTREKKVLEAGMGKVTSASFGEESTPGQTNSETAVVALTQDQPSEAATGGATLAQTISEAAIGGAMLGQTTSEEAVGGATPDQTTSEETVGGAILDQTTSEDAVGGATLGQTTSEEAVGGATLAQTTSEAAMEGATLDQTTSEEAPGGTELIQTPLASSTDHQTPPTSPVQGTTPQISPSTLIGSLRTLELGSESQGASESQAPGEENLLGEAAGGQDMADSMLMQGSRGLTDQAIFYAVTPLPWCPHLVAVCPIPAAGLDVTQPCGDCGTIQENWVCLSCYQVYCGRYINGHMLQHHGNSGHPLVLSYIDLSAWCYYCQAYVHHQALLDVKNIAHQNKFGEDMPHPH
Sequence of Histone deacetylase 9 (Q9UKV0 whole entry): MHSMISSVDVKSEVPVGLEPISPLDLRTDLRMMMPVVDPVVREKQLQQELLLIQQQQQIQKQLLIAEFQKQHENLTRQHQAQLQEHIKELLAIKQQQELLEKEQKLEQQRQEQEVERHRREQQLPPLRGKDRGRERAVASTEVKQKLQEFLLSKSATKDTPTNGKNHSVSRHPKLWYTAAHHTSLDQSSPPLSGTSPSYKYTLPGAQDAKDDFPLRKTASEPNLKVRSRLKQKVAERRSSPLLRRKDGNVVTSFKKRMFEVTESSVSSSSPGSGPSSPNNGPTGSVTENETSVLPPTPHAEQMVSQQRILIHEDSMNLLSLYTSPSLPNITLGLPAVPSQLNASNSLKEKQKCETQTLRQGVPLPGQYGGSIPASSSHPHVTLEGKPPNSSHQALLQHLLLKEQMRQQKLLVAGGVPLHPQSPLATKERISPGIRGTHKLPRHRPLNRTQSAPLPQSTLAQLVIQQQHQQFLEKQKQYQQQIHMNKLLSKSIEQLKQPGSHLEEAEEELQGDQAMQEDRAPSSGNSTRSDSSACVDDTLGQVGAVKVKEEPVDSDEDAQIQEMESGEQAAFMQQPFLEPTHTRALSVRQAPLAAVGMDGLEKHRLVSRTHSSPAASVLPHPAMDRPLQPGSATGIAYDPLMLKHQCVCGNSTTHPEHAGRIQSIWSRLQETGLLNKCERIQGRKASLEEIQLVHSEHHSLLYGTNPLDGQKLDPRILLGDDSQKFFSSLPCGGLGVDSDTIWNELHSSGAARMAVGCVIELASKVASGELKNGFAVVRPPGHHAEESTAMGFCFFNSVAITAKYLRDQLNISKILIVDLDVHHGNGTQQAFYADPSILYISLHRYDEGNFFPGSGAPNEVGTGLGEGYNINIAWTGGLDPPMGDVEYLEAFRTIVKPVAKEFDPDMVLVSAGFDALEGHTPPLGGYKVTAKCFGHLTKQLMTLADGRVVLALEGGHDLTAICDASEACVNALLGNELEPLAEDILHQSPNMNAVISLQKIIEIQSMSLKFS
Sequence of Histone deacetylase 11 (Q96DB2 whole entry): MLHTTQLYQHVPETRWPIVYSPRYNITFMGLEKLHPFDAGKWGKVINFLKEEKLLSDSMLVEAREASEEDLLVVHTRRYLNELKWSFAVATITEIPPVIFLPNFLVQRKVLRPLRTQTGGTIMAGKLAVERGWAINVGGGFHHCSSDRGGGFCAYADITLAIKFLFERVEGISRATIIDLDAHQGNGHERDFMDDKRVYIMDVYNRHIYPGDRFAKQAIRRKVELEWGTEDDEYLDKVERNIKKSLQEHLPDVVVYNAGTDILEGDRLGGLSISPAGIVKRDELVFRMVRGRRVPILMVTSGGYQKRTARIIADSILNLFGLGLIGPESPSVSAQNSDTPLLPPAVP
Sequence of Histone deacetylase 5 (Q9UQL6 whole entry): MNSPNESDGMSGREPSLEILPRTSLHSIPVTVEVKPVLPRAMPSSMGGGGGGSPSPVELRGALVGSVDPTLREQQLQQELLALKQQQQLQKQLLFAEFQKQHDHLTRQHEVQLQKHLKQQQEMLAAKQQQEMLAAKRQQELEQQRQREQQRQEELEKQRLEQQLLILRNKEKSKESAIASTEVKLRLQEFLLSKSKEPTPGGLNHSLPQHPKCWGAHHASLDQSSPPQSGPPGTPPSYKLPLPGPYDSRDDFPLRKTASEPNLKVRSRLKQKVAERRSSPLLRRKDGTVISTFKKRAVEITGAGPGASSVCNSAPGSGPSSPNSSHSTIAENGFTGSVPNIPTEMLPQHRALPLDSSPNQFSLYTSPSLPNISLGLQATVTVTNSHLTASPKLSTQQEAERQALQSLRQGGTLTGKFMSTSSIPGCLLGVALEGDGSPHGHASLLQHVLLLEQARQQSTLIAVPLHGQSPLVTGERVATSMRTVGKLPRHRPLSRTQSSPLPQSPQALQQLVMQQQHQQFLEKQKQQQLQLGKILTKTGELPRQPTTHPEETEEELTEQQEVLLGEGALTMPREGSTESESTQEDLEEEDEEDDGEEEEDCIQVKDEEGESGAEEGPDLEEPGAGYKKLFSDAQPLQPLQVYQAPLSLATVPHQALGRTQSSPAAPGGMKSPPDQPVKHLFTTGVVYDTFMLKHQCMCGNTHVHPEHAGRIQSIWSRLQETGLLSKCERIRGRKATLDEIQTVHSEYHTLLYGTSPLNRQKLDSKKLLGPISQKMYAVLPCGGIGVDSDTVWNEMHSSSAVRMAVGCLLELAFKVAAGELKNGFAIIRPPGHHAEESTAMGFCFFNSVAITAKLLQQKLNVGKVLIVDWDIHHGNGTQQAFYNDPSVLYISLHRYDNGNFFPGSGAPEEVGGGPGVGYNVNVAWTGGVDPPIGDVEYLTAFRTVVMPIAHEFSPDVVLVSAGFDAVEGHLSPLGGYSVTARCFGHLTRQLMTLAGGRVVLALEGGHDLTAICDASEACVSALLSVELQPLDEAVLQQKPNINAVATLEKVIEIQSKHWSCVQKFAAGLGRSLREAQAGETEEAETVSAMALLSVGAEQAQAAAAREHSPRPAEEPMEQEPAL

Take `O=C(NO)c1ccc(CN2CC(=O)N(Cc3ccccc3)[C@H](Cc3ccccc3)C2=O)cc1`: the growth at 10 µM is 95.2% with MDA-MB-231; 74.3% in the data set on HCT-15; 69.8% with NCI-H522; 102% in the data set on HOP-92; 69.4% in the data set on SNB-75; 81.3% in the data set on U-251. The growth at 10 µM was found to be 96.5% in the data set on SF-268; 89.5% in the data set with NCI-H322M; 94.8% in the data set on 786-0; 87.3% in the data set with SF-539; 95.1% with A549 [4]; 69.1% in the data set with T47D. The growth at 10 µM with OVCAR-4 amounted to 66.5%; with NCI-H460 it was 81.6%. Moreover, in the data set with A549 [1], the CI came out at 0.676. The half-maximal inhibitory concentration (IC50) (usually the concentration at which inhibition is half-maximal) in the data set on A549 [2] is 100 µM; with A549 [6], 8.17 µM. Further, the half-life (as a rule, the time in which the quantity being followed falls by half) at 0.5 µM in [3] is 9.7 h. The Ratio IC50 in the data set listed under Homo sapiens [5] was determined as 981; in the data set listed under Homo sapiens [7], 15.
On to `O=C1CN(Cc2ccc(C(=O)NO)cc2)C(=O)[C@@H](Cc2c[nH]c3ccccc23)N1`, for which the 50% inhibitory concentration (IC50) against Histone deacetylase 11 amounted to 1.8 µM; at Histone deacetylase 4 it was 5.62 µM; against Histone deacetylase 5, 4.37 µM; in data set [10], 0.105 µM; on Histone deacetylase 9, 2.56 µM. Further, the growth at 10 µM with MDA-MB-231 amounted to 107%; with HCT-15, 103%; in the data set on NCI-H522, 96.7%; in the data set with HOP-92, 104%; in the data set on SNB-75 it was 94.5%; with U-251, 96.7%. Besides, the growth at 10 µM amounted to 99.3% with SF-268; 99.1% in the data set with NCI-H322M; 83% in the data set with 786-0; 107% in the data set on SF-539; 96.6% in the data set with A549 [4]; 87.3% in the data set on T47D. The growth at 10 µM with NCI-H226 was 97.6%; in the data set on NCI-H460, 104%. Besides, the inhibition result in data set [8] is “inactive”. Moreover, in data set [9], the inhibition entry was “Dose-Dependent Effect”.

For the origin of these results see ChEMBL document CHEMBL5230083, “Novel 2, 5-diketopiperazine derivatives as potent selective histone deacetylase 6 inhibitors: Rational design, synthesis and antiproliferative activity” (Eur J Med Chem, 2020).
